Legend:
Canis familiaris = test: Tested in anesthetized dog for its inotropic activity after intravenous administration; format: functional; conditions: Canis lupus familiaris
Outline: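 Mongrel dogs of either sex (7-14 kg), anesthetized with sodium pentobarbital (35 mg/kg iv). Dosing was via a femoral vein cannula. Contractility was measured by a Walton-Brodie strain-gauge arch on the right ventricle (tension 50 g); heart rate by cardiometer; lead II ECG. Doses of 0.01 to 8.0 mg/kg iv were given in increasing steps at 5-min intervals. Peak responses are reported as mean ± SEM (n = 4) or mean ± range (n = 2).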

Felis catus = species: Felis catus; test: Inotropic activity in cat papillary muscle at 10e-5 M expressed as percent of control; format: functional
Outline: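 Isolated-tissue bath preparation with contractions recorded on a polygraph. Compounds were dissolved in DMSO and added cumulatively, each concentration being allowed to produce its maximal response before the next higher one was added.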

SMILES	ED50 (Canis familiaris) [mg/kg]	Inotropic activity (% of control) (Felis catus) [%]
COc1cc(SC)ccc1-c1nc2cc[nH]cc-2n1	0.2	143
COc1ccc(-c2cn3cccnc3n2)c(OC)c1		136
COc1cc(S(C)(=O)=O)ccc1-c1cn2ccncc2n1	0.02	180
COc1ccc(-c2cn3ncccc3n2)c(OC)c1		115
COc1cc([S+](C)[O-])ccc1-c1nc2cnccc2[nH]1 (stereo not drawn) [ISOMAZOLE]	0.03	172
COc1cc(SC)ccc1-c1cn2ccncc2n1	0.5	140
COc1ccc(-c2nc3ccc[nH]c-3n2)c(OC)c1		146
COc1cc(S(C)(=O)=O)ccc1-c1nc2ccncc2[nH]1	0.02	176
COc1cc([S+](C)[O-])ccc1-c1cn2ccncc2n1 (stereo not drawn)	0.1	161
COc1cc([S+](C)[O-])ccc1-c1nc2cccnc2[nH]1 (stereo not drawn) [SULMAZOLE]		112
COc1ccc(-c2cn3nccnc3n2)c(OC)c1		130
COc1ccc(-c2cn3cnccc3n2)c(OC)c1		114
COc1ccc(-c2nc3cc[nH]cc-3n2)c(OC)c1	0.3	158
COc1ccc(-c2cn3ccccc3n2)c(OC)c1		98
COc1ccc(-c2cn3ccncc3n2)c(OC)c1	0.7	145

Source: ChEMBL document CHEMBL1124181, “Imidazo[1,2-a]pyrimidines and imidazo[1,2-a]pyrazines: the role of nitrogen position in inotropic activity” (1988)
